According to ChEMBL document CHEMBL1148273, “Vancomycin disulfide derivatives as antibacterial agents” (Bioorg Med Chem Lett, 2004):
≈ marks a conversion by molar mass, not a printed value.

Assays:
[1] = test system: Enterococcus faecium; test: Minimal inhibitory concentration was evaluated against VanA Fm […]; format: functional
[2] = test system: Enterococcus faecalis; test: Minimal inhibitory concentration was evaluated against VanA Fs[…]; format: functional
[3] = test system: Enterococcus sp.; test: Minimal inhibitory concentration was evaluated against VanB (ATCC 51575); format: functional, enterococcus strain
Summary of the method: (§1)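 MICs were determined by the NCCLS broth microdilution method. The strain panel included MSSA ATCC 13709, VanA E. faecium KPB-01, VanA E. faecalis MGH-01 and VanB ATCC 51575.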

[4] = test system: Staphylococcus aureus; test: Minimal inhibitory concentration was evaluated against Staphylococcus aureus MSSA (ATCC 13709); format: functional; summary of the method: as §1
[5] = test system: Staphylococcus aureus; test: Minimal inhibitory concentration was evaluated against methicillin-resistant Staphylococcus aureus (ATCC 33591); format: functional
Summary of the method: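 NCCLS broth microdilution susceptibility test, in vitro, against the MRSA strain ATCC 33591 as part of a Gram-positive panel with MSSA and vancomycin-resistant enterococci. Read-out is the minimal inhibitory concentration.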

[6] = test system: Rattus norvegicus; test: Compound was evaluated for tissue distribution 24 hours after a 50 mg/kg dose was administered intravenously in rat kidney; format: ADME, organism-based; design: dose 50 mg/kg, route intravenous; details: in vivo, iv
Summary of the method: (§2)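 Male Sprague–Dawley rats were given a single intravenous dose of 50 mg/kg. Tissue or urine levels were determined 24 h after dosing.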

[7] = test system: Rattus norvegicus; test: Compound was evaluated for percent dose tissue distribution 24 hours after a 50 mg/kg dose was administered intravenously in liver; format: ADME, organism-based; design: dose 50 mg/kg, route intravenous; details: in vivo, iv; summary of the method: as §2
[8] = Compound was evaluated for tissue distribution 24 hours after a 50 mg/kg dose was administered intravenously in urine; format: ADME, organism-based; design: dose 50 mg/kg, route intravenous; details: rat, iv; summary of the method: as §2
[9] = test system: Rattus norvegicus; test: Compound was evaluated for percent thiol tissue distribution 24 hours after a 50 mg/kg dose was administered intravenously in urine; format: ADME, organism-based; design: dose 50 mg/kg, route intravenous; details: in vivo, iv
Summary of the method: (§3)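 Male Sprague–Dawley rats were dosed intravenously at 50 mg/kg and urine was sampled 24 h later. The metabolite percentage was calculated from the peak area ratio of the metabolite peak to the parent peak.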

[10] = test system: Rattus norvegicus; test: Compound was evaluated for percent dimer tissue distribution 24 hours after a 50 mg/kg dose was administered intravenously in urine; format: ADME, organism-based; design: dose 50 mg/kg, route intravenous; details: in vivo, iv; summary of the method: as §3

SMILES | MIC [1] | MIC [2] | MIC [3] | MIC [4] | MIC [5] | Dose [6] | Dose [7] | dose excreted at 24 h [8] | Dose [9] | Dose [10]
CCCCCCCCCCSSCCNC1(C)CC(OC2C(Oc3c4cc5cc3Oc3ccc(cc3Cl)[C@@H](O)[C@@H](NC(=O)[C@@H](CC(C)C)NC)C(=O)N[C@@H](CC(N)=O)C(=O)N[C@H]5C(=O)N[C@H]3C(=O)N[C@H](C(=O)N[C@H](C(=O)O)c5cc(O)cc(O)c5-c5cc3ccc5O)[C@H](O)c3ccc(c(Cl)c3)O4)OC(O)C(O)C2O)OC(C)C1O (stereo not given in full) | 3.1 µg/mL (≈ 1.86 µM) | 3.1 µg/mL (≈ 1.86 µM) | 0.6 µg/mL (≈ 0.36 µM) | 1.2 µg/mL (≈ 0.72 µM) | 2.4 µg/mL (≈ 1.44 µM) |  |  |  |  | 
CCCCCCCCCCNCCN[C@@]1(C)C[C@H](O[C@@H]2[C@@H](Oc3c4cc5cc3Oc3ccc(cc3Cl)[C@@H](O)[C@@H](NC(=O)[C@@H](CC(C)C)NC)C(=O)N[C@@H](CC(N)=O)C(=O)N[C@H]5C(=O)N[C@H]3C(=O)N[C@H](C(=O)N[C@H](C(=O)O)c5cc(O)cc(O)c5-c5cc3ccc5O)[C@H](O)c3ccc(c(Cl)c3)O4)O[C@@H](CO)[C@H](O)[C@@H]2O)O[C@H](C)[C@H]1O | 4.1 µg/mL (≈ 2.51 µM) | 3.6 µg/mL (≈ 2.21 µM) | 1.8 µg/mL (≈ 1.1 µM) | 0.4 µg/mL (≈ 0.245 µM) | 0.4 µg/mL (≈ 0.245 µM) | 22% | 37% | 16% |  | 
CCCCCCCCCSSCCN[C@@]1(C)C[C@H](O[C@@H]2[C@@H](Oc3c4cc5cc3Oc3ccc(cc3Cl)[C@@H](O)[C@@H](NC(=O)[C@@H](CC(C)C)NC)C(=O)N[C@@H](CC(N)=O)C(=O)N[C@H]5C(=O)N[C@H]3C(=O)N[C@H](C(=O)N[C@H](C(=O)O)c5cc(O)cc(O)c5-c5cc3ccc5O)[C@H](O)c3ccc(c(Cl)c3)O4)O[C@@H](CO)[C@H](O)[C@@H]2O)O[C@H](C)[C@H]1O | 6.3 µg/mL (≈ 3.78 µM) | 3.1 µg/mL (≈ 1.86 µM) | 1.2 µg/mL (≈ 0.72 µM) | 0.3 µg/mL (≈ 0.18 µM) | 0.6 µg/mL (≈ 0.36 µM) |  |  |  |  | 
CCCCCCCCSSCCCN[C@@]1(C)C[C@H](O[C@@H]2[C@@H](Oc3c4cc5cc3Oc3ccc(cc3Cl)[C@@H](O)[C@@H](NC(=O)[C@@H](CC(C)C)NC)C(=O)N[C@@H](CC(N)=O)C(=O)N[C@H]5C(=O)N[C@H]3C(=O)N[C@H](C(=O)N[C@H](C(=O)O)c5cc(O)cc(O)c5-c5cc3ccc5O)[C@H](O)c3ccc(c(Cl)c3)O4)O[C@@H](CO)[C@H](O)[C@@H]2O)O[C@H](C)[C@H]1O | 4.7 µg/mL (≈ 2.82 µM) | 3.8 µg/mL (≈ 2.28 µM) | 1.8 µg/mL (≈ 1.08 µM) | 3.1 µg/mL (≈ 1.86 µM) | 0.4 µg/mL (≈ 0.24 µM) | 0.5% | 4.9% | 1% | 2.3% | 15%
CN[C@H](CC(C)C)C(=O)N[C@H]1C(=O)N[C@@H](CC(N)=O)C(=O)N[C@H]2C(=O)N[C@H]3C(=O)N[C@H](C(=O)N[C@H](C(=O)O)c4cc(O)cc(O)c4-c4cc3ccc4O)[C@H](O)c3ccc(c(Cl)c3)Oc3cc2cc(c3O[C@H]2O[C@@H](CO)[C@H](O)[C@H](O)[C@@H]2OC2C[C@](C)(NCCCSSCCCN[C@]3(C)C[C@@H](O[C@H]4[C@H](Oc5c6cc7cc5Oc5ccc(cc5Cl)[C@@H](O)[C@@H](NC(=O)[C@@H](CC(C)C)NC)C(=O)N[C@@H](CC(N)=O)C(=O)N[C@H]7C(=O)N[C@H]5C(=O)N[C@H](C(=O)N[C@H](C(=O)O)c7cc(O)cc(O)c7-c7cc5ccc7O)[C@H](O)c5ccc(c(Cl)c5)O6)O[C@H](CO)[C@@H](O)[C@H]4O)O[C@@H](C)[C@@H]3O)[C@H](O)[C@@H](C)O2)Oc2ccc(cc2Cl)[C@H]1O (stereo not given in full) | 6.3 µg/mL (≈ 2.07 µM) | 12.5 µg/mL (≈ 4.11 µM) | 4.7 µg/mL (≈ 1.54 µM) | 6.3 µg/mL (≈ 2.07 µM) | 18.8 µg/mL (≈ 6.17 µM) |  |  |  |  | 
CCCCCCCCCCCCCN[C@@]1(C)C[C@H](O[C@@H]2[C@@H](Oc3c4cc5cc3Oc3ccc(cc3Cl)[C@@H](O)[C@@H](NC(=O)[C@@H](CC(C)C)NC)C(=O)N[C@@H](CC(N)=O)C(=O)N[C@H]5C(=O)N[C@H]3C(=O)N[C@H](C(=O)N[C@H](C(=O)O)c5cc(O)cc(O)c5-c5cc3ccc5O)[C@H](O)c3ccc(c(Cl)c3)O4)O[C@@H](CO)[C@H](O)[C@@H]2O)O[C@H](C)[C@H]1O | 4.1 µg/mL (≈ 2.51 µM) | 3.8 µg/mL (≈ 2.33 µM) | 1.6 µg/mL (≈ 0.981 µM) | 2.8 µg/mL (≈ 1.72 µM) | 1.5 µg/mL (≈ 0.919 µM) | 3.4% | 70% | 0.4% |  | 
CCCCCCCCSSCCN[C@@]1(C)C[C@H](O[C@@H]2[C@@H](Oc3c4cc5cc3Oc3ccc(cc3Cl)[C@@H](O)[C@@H](NC(=O)[C@@H](CC(C)C)NC)C(=O)N[C@@H](CC(N)=O)C(=O)N[C@H]5C(=O)N[C@H]3C(=O)N[C@H](C(=O)N[C@H](C(=O)O)c5cc(O)cc(O)c5-c5cc3ccc5O)[C@H](O)c3ccc(c(Cl)c3)O4)O[C@@H](CO)[C@H](O)[C@@H]2O)O[C@H](C)[C@H]1O | 6.3 µg/mL (≈ 3.81 µM) | 4.7 µg/mL (≈ 2.84 µM) | 2.4 µg/mL (≈ 1.45 µM) | 0.2 µg/mL (≈ 0.121 µM) | 0.2 µg/mL (≈ 0.121 µM) |  |  |  |  | 
CCCCCCCCCSSCCCN[C@@]1(C)C[C@H](O[C@@H]2[C@@H](Oc3c4cc5cc3Oc3ccc(cc3Cl)[C@@H](O)[C@@H](NC(=O)[C@@H](CC(C)C)NC)C(=O)N[C@@H](CC(N)=O)C(=O)N[C@H]5C(=O)N[C@H]3C(=O)N[C@H](C(=O)N[C@H](C(=O)O)c5cc(O)cc(O)c5-c5cc3ccc5O)[C@H](O)c3ccc(c(Cl)c3)O4)O[C@@H](CO)[C@H](O)[C@@H]2O)O[C@H](C)[C@H]1O | 4.1 µg/mL (≈ 2.44 µM) | 3.6 µg/mL (≈ 2.14 µM) | 1.8 µg/mL (≈ 1.07 µM) | 0.6 µg/mL (≈ 0.357 µM) | 1.2 µg/mL (≈ 0.714 µM) |  |  |  |  | 
CN[C@H](CC(C)C)C(=O)N[C@H]1C(=O)N[C@@H](CC(N)=O)C(=O)N[C@H]2C(=O)N[C@H]3C(=O)N[C@H](C(=O)N[C@H](C(=O)O)c4cc(O)cc(O)c4-c4cc3ccc4O)[C@H](O)c3ccc(c(Cl)c3)Oc3cc2cc(c3O[C@@H]2O[C@H](CO)[C@@H](O)[C@H](O)[C@H]2O[C@H]2C[C@](C)(N)[C@H](O)[C@H](C)O2)Oc2ccc(cc2Cl)[C@H]1O [VANCOMYCIN] | > 256 µg/mL | > 256 µg/mL | > 256 µg/mL | 0.7 µg/mL (≈ 0.483 µM) |  |  |  |  |  | 
